By IC50 is commonly meant the concentration that inhibits the measured activity by half. The term inhibition denotes the drop in the measured response relative to a control, in per cent. By CC50 is commonly meant the concentration that lowers cell viability or growth by half.

Data set [1] concerns the target T1, Peroxisome proliferator-activated receptor gamma (Homo sapiens) (UniProt P37231).
T1 sequence (whole entry): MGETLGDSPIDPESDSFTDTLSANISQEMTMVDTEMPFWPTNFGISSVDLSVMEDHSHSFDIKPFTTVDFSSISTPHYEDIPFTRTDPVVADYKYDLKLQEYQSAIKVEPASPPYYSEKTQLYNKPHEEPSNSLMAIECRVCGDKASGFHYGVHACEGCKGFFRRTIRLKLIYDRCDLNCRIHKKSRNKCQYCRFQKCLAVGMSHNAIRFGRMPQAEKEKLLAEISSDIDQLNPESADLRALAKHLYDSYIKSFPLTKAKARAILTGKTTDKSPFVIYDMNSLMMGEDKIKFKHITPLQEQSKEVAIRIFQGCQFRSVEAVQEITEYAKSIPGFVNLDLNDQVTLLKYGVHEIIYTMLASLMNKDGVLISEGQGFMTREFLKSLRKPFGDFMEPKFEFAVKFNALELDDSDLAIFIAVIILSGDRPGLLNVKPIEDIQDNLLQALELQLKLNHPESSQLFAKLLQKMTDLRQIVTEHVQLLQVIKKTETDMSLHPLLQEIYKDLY
Kind of data set: Effect on GAL4-tagged human PPARgamma LBD expressed in human HepG2 cells incubated for 20 to 22 hrs by luciferase reporter gene assay. Type of data set: cell-based. Background: In a reporter assay the amount or activity of a reporter protein is the signal.

The target of data set [2] is T2, Peroxisome proliferator-activated receptor alpha (Homo sapiens, UniProt Q07869).
T2 sequence (Q07869 whole entry): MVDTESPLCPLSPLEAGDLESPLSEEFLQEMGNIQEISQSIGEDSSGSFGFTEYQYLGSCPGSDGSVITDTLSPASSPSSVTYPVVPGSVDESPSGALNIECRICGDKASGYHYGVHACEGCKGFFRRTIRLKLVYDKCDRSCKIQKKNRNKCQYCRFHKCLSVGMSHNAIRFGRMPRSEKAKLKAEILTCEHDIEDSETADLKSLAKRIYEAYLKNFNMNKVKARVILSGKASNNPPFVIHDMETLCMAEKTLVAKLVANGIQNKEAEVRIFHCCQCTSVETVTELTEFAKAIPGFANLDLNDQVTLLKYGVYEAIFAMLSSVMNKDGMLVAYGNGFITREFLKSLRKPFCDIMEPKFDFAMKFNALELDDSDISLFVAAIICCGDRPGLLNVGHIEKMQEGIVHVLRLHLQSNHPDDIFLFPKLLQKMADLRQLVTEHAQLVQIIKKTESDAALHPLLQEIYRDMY
Kind of data set: Antagonist activity at GAL4-tagged human PPARalpha LBD expressed in human HepG2 cells assessed as inhibition of Wy14,643-induced receptor transactivation incubated for 20 to 22 hrs by luciferase reporter gene assay. Type of data set: cell-based.

The next data set relates to HepG2. Briefly: Cytotoxicity against human HepG2 cells at >5 uM. The data set is classed as cell-based.
In data set [3] the target is T3, Peroxisome proliferator-activated receptor gamma (Homo sapiens, UniProt P37231).
T3 sequence (P37231 whole entry): T1 sequence (whole entry)
Kind of data set: Antagonist activity at GAL4-tagged human PPARgamma LBD expressed in human HepG2 cells assessed as inhibition of Rosiglitazone-induced receptor transactivation incubated for 20 to 22 hrs by luciferase reporter gene assay.

Data set [4] deals with ASPC1. Briefly: Antiproliferative activity against human AsPC1 cells assessed as inhibition of cell growth at 75 uM incubated for 72 hrs by MTT assay relative to control. Type of data set: functional. The note with it: ASPC1, 72 h. For orientation: Tetrazolium assays rely on reduction of a dye to a coloured formazan, in cell work by metabolically active cells.
Data set [5] deals with BXPC-3. Kind of data set: Antiproliferative activity against human BxPC3 cells assessed as inhibition of cell growth at 75 uM incubated for 72 hrs by MTT assay relative to control. The note with it: BXPC-3, 72 h. The data set is classed as functional.
Data set [6] relates to Capan-2. Kind of data set: Antiproliferative activity against human Capan2 cells assessed as inhibition of cell growth at 75 uM incubated for 72 hrs by MTT assay relative to control. The note with it: Capan-2, 72 h. Type of data set: functional.
The test system of data set [7] is HT-29. Briefly: Antiproliferative activity against human HT-29 cells assessed as inhibition of cell growth at 75 uM incubated for 72 hrs by MTT assay relative to control. Type of data set: functional. The note with it: HT-29, 72 h.
Data set [8] has as its system SW480. Briefly: Antiproliferative activity against human SW480 cells assessed as inhibition of cell growth at 75 uM incubated for 72 hrs by MTT assay relative to control. The note with it: SW480, 72 h. Type of data set: functional.
Data set [9] is described as follows: (§1) Antiproliferative activity against human PTJ86i cells assessed as inhibition of cell growth at 75 uM incubated for 72 hrs by MTT assay relative to control. The data set is classed as functional.
For data set [10], the system named is A498. Kind of data set: Antiproliferative activity against human A498 cells assessed as inhibition of cell growth at 75 uM incubated for 72 hrs by MTT assay relative to control. The note with it: A498, 72 h. Type of data set: functional.
Data set [11] has as its system ASPC1. Kind of data set: Antiproliferative activity against human AsPC1 cells assessed as inhibition of cell growth incubated for 72 hrs by MTT assay. The data set is classed as functional. The note with it: for CC50: ASPC1, 72 h. The essentials:
(§2)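 MTT viability assay after 72 h exposure to compound over 0–24 μM, 24 μM being the highest concentration. […] Data are means ± SD of duplicate experiments, five replicates each.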

Data set [12] relates to BXPC-3. Kind of data set: Antiproliferative activity against human BxPC3 cells assessed as inhibition of cell growth incubated for 72 hrs by MTT assay. Type of data set: functional. The note with it: for CC50: BXPC-3, 72 h. The essentials: as §2
Data set [13] has as its system Capan-2. Briefly: Antiproliferative activity against human Capan2 cells assessed as inhibition of cell growth incubated for 72 hrs by MTT assay. The data set is classed as functional. The note with it: for CC50: Capan-2, 72 h. The essentials:
as §2

In data set [14] the test system is HT-29. Kind of data set: Antiproliferative activity against human HT-29 cells assessed as inhibition of cell growth incubated for 72 hrs by MTT assay. The data set is classed as functional. The note with it: for CC50: HT-29, 72 h. The essentials: as §2
Data set [15] relates to SW480. Kind of data set: Antiproliferative activity against human SW480 cells assessed as inhibition of cell growth incubated for 72 hrs by MTT assay. Type of data set: functional. The note with it: for CC50: SW480, 72 h. The essentials: as §2
Data set [16] is filed under the species Homo sapiens. Kind of data set: Antiproliferative activity against human PTJ64i cells assessed as inhibition of cell growth incubated for 72 hrs by MTT assay. The data set is classed as functional. The essentials: as §2
The species entered for data set [17] is Homo sapiens. Briefly: Antiproliferative activity against human PTJ86i cells assessed as inhibition of cell growth incubated for 72 hrs by MTT assay. The data set is classed as functional. The essentials:
as §2

Data set [18] deals with A498. Briefly: Antiproliferative activity against human A498 cells assessed as inhibition of cell growth incubated for 72 hrs by MTT assay. The data set is classed as functional. The note with it: for CC50: A498, 72 h. The essentials:
as §2

In a further data set the test system is HFF-1. Kind of data set: Cytotoxicity against human HFF1 cells assessed as reduction in cell viability incubated for 72 hrs by MTT assay. The data set is classed as cell-based. The note with it: hff-1, 72 h. The essentials:
as §2

A short description of data set [19]: Selectivity index, ratio of CC50 for human HFF1 cells to CC50 for human PTJ86i cells. The data set is classed as toxicity. The note with it: HFF1 cells and PTJ86i cells.
Data set [20] can be described thus: Selectivity index, ratio of CC50 for human HFF1 cells to CC50 for human PTJ64i cells. The data set is classed as toxicity. The note with it: HFF1 cells and PTJ64i cells.
The species entered for data set [21] is Homo sapiens. Kind of data set: Antiproliferative activity against human PTJ64i cells assessed as inhibition of cell growth at 75 uM incubated for 72 hrs by MTT assay relative to control. Type of data set: functional.
Data set [22] is filed under the species Homo sapiens. The description is as §1. Type of data set: functional.

Active and inactive are the calls of the source. The calls are words filed in the database; no cut-off is given here.

Turning to `CC(C)(Oc1ccc(CCOc2ccc(/N=N/c3ccccc3)cc2)cc1)C(=O)NS(=O)(=O)c1ccccc1`, the Imax in [1] is 87%. The IC50 came to 1.2 µM in data set [2] and 14 µM in data set [3]. In the data set with HepG2, the Activity entry is “Toxic”.

Turning to `CC(C)(Oc1ccc(CCOc2ccc(/N=N/c3ccccc3)cc2)cc1)C(=O)NS(=O)(=O)c1ccc([N+](=O)[O-])cc1`, the outcome in [1] was inactive. Besides, the IC50 in [2] was found to be 1.1 µM. Besides, the inhibition at 75 µM lay in the range of 41 to 92% in the data set on ASPC1 [4]; 41 to 92% in the data set on BXPC-3 [5]; 41 to 92% with Capan-2 [6]; 52 to 98% in the data set with HT-29 [7]; 52 to 98% with SW480 [8]; 84 to 98% in data set [9]. For the same compound, the inhibition at 75 µM with A498 [10] is 51 to 71%. In addition, the inhibition entry with ASPC1 [11], with BXPC-3 [12], with Capan-2 [13], in the data set on HT-29 [14], in the data set on SW480 [15] and in the data set filed under Homo sapiens [16] was “Dose-dependent effect” throughout. Besides, the inhibition result in the data set listed under Homo sapiens [17] and with A498 [18] was “Dose-dependent effect” in each case. Besides, the CC50 was more than 24 µM in the data set with ASPC1 [11]; 17 µM in the data set with BXPC-3 [12]; more than 24 µM with Capan-2 [13]; more than 24 µM in the data set with HT-29 [14]; more than 24 µM in the data set on SW480 [15]; more than 24 µM in the data set with A498 [18]. The CC50 with HFF-1 is more than 24 µM. Further, the selectivity ratio in data set [19] is more than 8.63; in data set [20], more than 8.3.

For the compound `CC(C)(Oc1ccc(CCOc2ccc(NC(=O)c3ccccc3)cc2)cc1)C(=O)NS(=O)(=O)c1ccccc1`, the outcome in data set [1] was inactive. In addition, the IC50 in data set [2] is 0.24 µM. In addition, the inhibition at 75 µM lay in the range of 41 to 92% with ASPC1 [4]; 41 to 92% with BXPC-3 [5]; 41 to 92% in the data set on Capan-2 [6]; 52 to 98% in the data set with HT-29 [7]; 52 to 98% in the data set with SW480 [8]; 84 to 98% in data set [9]. In the data set on A498 [10], the inhibition at 75 µM is 51 to 71%. For the same compound, the inhibition result in the data set with ASPC1 [11], with BXPC-3 [12], with Capan-2 [13], in the data set on HT-29 [14], with SW480 [15] and in the data set filed under Homo sapiens [16] was “Dose-dependent effect” in each case. Moreover, the inhibition result in the data set filed under Homo sapiens [17] and with A498 [18] was “Dose-dependent effect” each time. The CC50 with ASPC1 [11] came to 7 µM; in the data set with BXPC-3 [12] it was 7 µM; in the data set with Capan-2 [13] it was 7 µM; with HT-29 [14], 7 µM; in the data set with SW480 [15] it was 7 µM; with A498 [18] it was 4.6 µM. Moreover, the 50% cytotoxic concentration (CC50) in the data set on HFF-1 was more than 24 µM. Further, the selectivity ratio in data set [19] was more than 11.3; in [20] it was more than 9.45.

In the case of `Cc1cccc(Nc2cc(Cl)nc(SCC(=O)O)n2)c1C`, the inhibition entry in the data set listed under Homo sapiens [21] and in the data set listed under Homo sapiens [22] was “inactive” in each case.

For `CC(C)(Oc1ccc(CCOc2ccc(/N=N/c3ccccc3)cc2)cc1)C(=O)NS(=O)(=O)c1ccc(Cl)cc1`, the outcome in [1] was inactive. Also, the IC50 in data set [2] came out at 0.21 µM. The inhibition at 75 µM in the data set on ASPC1 [4] lay in the range of 41 to 92%; in the data set with BXPC-3 [5], 41 to 92%; with Capan-2 [6] it was 41 to 92%; in the data set with HT-29 [7], 52 to 98%; in the data set with SW480 [8] it was 52 to 98%; in [9], 84 to 98%. For the same compound, the inhibition at 75 µM in the data set on A498 [10] lay within 51 to 71%. The inhibition entry in the data set with ASPC1 [11], with BXPC-3 [12], in the data set on Capan-2 [13], in the data set on HT-29 [14], with SW480 [15] and in the data set listed under Homo sapiens [16] was “Dose-dependent effect” each time. Also, the inhibition entry in the data set filed under Homo sapiens [17] and with A498 [18] was “Dose-dependent effect” each time. For the same compound, the CC50 with ASPC1 [11], with BXPC-3 [12], in the data set on Capan-2 [13], in the data set with HT-29 [14], with SW480 [15] and in the data set on A498 [18] was more than 24 µM in each case. For the same compound, the CC50 in the data set with HFF-1 is more than 24 µM. Also, the selectivity ratio in data set [19] is more than 6.63; in [20], more than 6.35.

These data come from ChEMBL document CHEMBL4613275, “Sulfonimide and Amide Derivatives as Novel PPARα Antagonists: Synthesis, Antiproliferative Activity, and Docking Studies” (ACS Med Chem Lett, 2020).
